Results published in ChEMBL document CHEMBL1150393, “Evaluation of radiolabeled (hetero)aromatic analogues of N-(2-diethylaminoethyl)-4-iodobenzamide for imaging and targeted radionuclide therapy of melanoma” (J Med Chem, 2008).

Tests used:
[1] = Biodistribution in uvea of C57BL/6 mouse bearing mouse B16-F0 cells at 0.74 to 0.92 MBq, iv after 24 hrs; assay type: ADME, organism-based, Uveal tract; details: in vivo
In short: (§1)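 [¹²⁵I]-labelled compound given iv by tail vein (0.1 µmol per mouse) to male C57BL6 mice bearing s.c. B16-F0 flank tumours (5 × 10⁵ cells in PBS). Two mice per time point were killed by CO₂, frozen in liquid nitrogen and cut into 40 µm cryosections, eight slices per mouse. Slice radioactivity was read on a multiwire proportional counter, converted to kBq/g and reported as %ID/g.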

Liver [2] = assay: Biodistribution in liver of C57BL/6 mouse bearing mouse B16-F0 cells at 0.74 to 0.92 MBq, iv after 3 hrs; assay type: ADME, organism-based; details: in vivo
In short: (§2)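 Male C57BL6 mice with s.c. left-flank B16-F0 melanoma (5 × 10⁵ cells in PBS). Two mice per time point frozen in liquid nitrogen after CO₂ sacrifice. Eight 40 µm whole-body cryosections per mouse read by multiwire proportional counter. cpm/mm² converted to kBq/g and expressed as %ID/g.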

[3] = Biodistribution in tumor of C57BL/6 mouse bearing mouse B16-F0 cells at 0.74 to 0.92 MBq, iv after 6 hrs; assay type: ADME, organism-based, Neoplasm; details: in vivo; in short: as §1
Thyroid gland [4] = assay: Biodistribution in thyroid of C57BL/6 mouse bearing mouse B16-F0 cells at 0.74 to 0.92 MBq, iv after 72 hrs; assay type: ADME, organism-based; details: in vivo; in short: as §1
Blood [5] = assay: Biodistribution in blood of C57BL/6 mouse bearing mouse B16-F0 cells at 0.74 to 0.92 MBq, iv after 3 hrs; assay type: ADME, organism-based; details: in vivo; in short: as §2
[6] = Biodistribution in tumor of C57BL/6 mouse bearing mouse B16-F0 cells at 0.74 to 0.92 MBq, iv after 1 hr; assay type: ADME, organism-based, Neoplasm; details: in vivo; in short: as §1
Liver [7] = assay: Biodistribution in liver of C57BL/6 mouse bearing mouse B16-F0 cells at 0.74 to 0.92 MBq, iv after 6 hrs; assay type: ADME, organism-based; details: in vivo; in short: as §2
Thyroid gland [8] = assay: Biodistribution in thyroid of C57BL/6 mouse bearing mouse B16-F0 cells at 0.74 to 0.92 MBq, iv after 6 hrs; assay type: ADME, organism-based; details: in vivo; in short: as §1
[9] = Ratio of drug level in tumor to lung of C57BL/6 mouse bearing mouse B16-F0 cells at 0.74 to 0.92 MBq, iv after 1 hr; assay type: ADME, organism-based; details: in vivo
In short: (§3)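 Tumour and organ radioactive concentrations came from whole-body cryosection counting (40 µm slices, eight per mouse, two mice per time) after tail-vein injection of the [¹²⁵I]-labelled compound (0.1 µmol) into male C57BL6 mice bearing s.c. B16-F0 melanoma. Each value is the ratio of the tumour concentration to the organ concentration.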

Blood [10] = assay: Biodistribution in blood of C57BL/6 mouse bearing mouse B16-F0 cells at 0.74 to 0.92 MBq, iv after 1 hr; assay type: ADME, organism-based; details: in vivo; in short: as §2
[11] = Biodistribution in Stomach content of C57BL/6 mouse bearing mouse B16-F0 cells at 0.74 to 0.92 MBq, iv after 1 hr; assay type: ADME, organism-based; details: in vivo; in short: as §2
[12] = Biodistribution in tumor of C57BL/6 mouse bearing mouse B16-F0 cells at 0.74 to 0.92 MBq, iv after 3 hrs; assay type: ADME, organism-based, Neoplasm; details: in vivo; in short: as §1
[13] = Biodistribution in tumor of C57BL/6 mouse bearing mouse B16-F0 cells at 0.74 to 0.92 MBq, iv after 24 hrs; assay type: ADME, organism-based, Neoplasm; details: in vivo; in short: as §1
[14] = Biodistribution in Stomach content of C57BL/6 mouse bearing mouse B16-F0 cells at 0.74 to 0.92 MBq, iv after 24 hrs; assay type: ADME, organism-based; details: in vivo; in short: as §2
Kidney [15] = assay: Biodistribution in kidney of C57BL/6 mouse bearing mouse B16-F0 cells at 0.74 to 0.92 MBq, iv after 3 hrs; assay type: ADME, organism-based; details: in vivo; in short: as §2
Spleen [16] = assay: Biodistribution in spleen of C57BL/6 mouse bearing mouse B16-F0 cells at 0.74 to 0.92 MBq, iv after 6 hrs; assay type: ADME, organism-based; details: in vivo; in short: as §1
[17] = Ratio of drug level in tumor to lung of C57BL/6 mouse bearing mouse B16-F0 cells at 0.74 to 0.92 MBq, iv after 3 hrs; assay type: ADME, organism-based; details: in vivo; in short: as §3
[18] = Biodistribution in intestinal content of C57BL/6 mouse bearing mouse B16-F0 cells at 0.74 to 0.92 MBq, iv after 1 hr; assay type: ADME, organism-based; details: in vivo; in short: as §2
[19] = Biodistribution in Stomach content of C57BL/6 mouse bearing mouse B16-F0 cells at 0.74 to 0.92 MBq, iv after 6 hrs; assay type: ADME, organism-based; details: in vivo; in short: as §2
Lung [20] = assay: Biodistribution in lung of C57BL/6 mouse bearing mouse B16-F0 cells at 0.74 to 0.92 MBq, iv after 1 hr; assay type: ADME, organism-based; details: in vivo; in short: as §2
Lung [21] = assay: Biodistribution in lung of C57BL/6 mouse bearing mouse B16-F0 cells at 0.74 to 0.92 MBq, iv after 3 hrs; assay type: ADME, organism-based; details: in vivo; in short: as §2
[22] = Biodistribution in intestinal content of C57BL/6 mouse bearing mouse B16-F0 cells at 0.74 to 0.92 MBq, iv after 3 hrs; assay type: ADME, organism-based; details: in vivo; in short: as §2
[23] = Ratio of drug level in tumor to liver of C57BL/6 mouse bearing mouse B16-F0 cells at 0.74 to 0.92 MBq, iv after 6 hrs; assay type: ADME, organism-based; details: in vivo; in short: as §3
[24] = Biodistribution in intestinal content of C57BL/6 mouse bearing mouse B16-F0 cells at 0.74 to 0.92 MBq, iv after 24 hrs; assay type: ADME, organism-based; details: in vivo; in short: as §2
Pancreas = assay: Biodistribution in pancreas of C57BL/6 mouse bearing mouse B16-F0 cells at 0.74 to 0.92 MBq, iv after 1 hr; assay type: ADME, organism-based; details: in vivo; in short: as §2
Spleen [25] = assay: Biodistribution in spleen of C57BL/6 mouse bearing mouse B16-F0 cells at 0.74 to 0.92 MBq, iv after 1 hr; assay type: ADME, organism-based; details: in vivo; in short: as §1
[26] = Biodistribution in gall bladder of C57BL/6 mouse bearing mouse B16-F0 cells at 0.74 to 0.92 MBq, iv after 6 hrs; assay type: ADME, organism-based; details: in vivo; in short: as §2
[27] = Biodistribution in intestinal content of C57BL/6 mouse bearing mouse B16-F0 cells at 0.74 to 0.92 MBq, iv after 6 hrs; assay type: ADME, organism-based; details: in vivo; in short: as §2
Thyroid gland [28] = assay: Biodistribution in thyroid of C57BL/6 mouse bearing mouse B16-F0 cells at 0.74 to 0.92 MBq, iv after 3 hrs; assay type: ADME, organism-based; details: in vivo; in short: as §1
Liver [29] = assay: Biodistribution in liver of C57BL/6 mouse bearing mouse B16-F0 cells at 0.74 to 0.92 MBq, iv after 1 hr; assay type: ADME, organism-based; details: in vivo; in short: as §2
Thyroid gland [30] = assay: Biodistribution in thyroid of C57BL/6 mouse bearing mouse B16-F0 cells at 0.74 to 0.92 MBq, iv after 24 hrs; assay type: ADME, organism-based; details: in vivo; in short: as §1
[31] = Biodistribution in uvea of C57BL/6 mouse bearing mouse B16-F0 cells at 0.74 to 0.92 MBq, iv after 6 hrs; assay type: ADME, organism-based, Uveal tract; details: in vivo; in short: as §1
[32] = Biodistribution in uvea of C57BL/6 mouse bearing mouse B16-F0 cells at 0.74 to 0.92 MBq, iv after 1 hr; assay type: ADME, organism-based, Uveal tract; details: in vivo; in short: as §1
Muscle tissue = assay: Biodistribution in muscle of C57BL/6 mouse bearing mouse B16-F0 cells at 0.74 to 0.92 MBq, iv after 1 hr; assay type: ADME, organism-based; details: in vivo; in short: as §2
[33] = Partition coefficient, log P in phosphate buffer solution at pH 7.4; assay type: physicochemical
In short: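 Shake-flask partition: 50 µM [¹²⁵I]-labelled compound in phosphate buffer pH 7.4 was mixed with 2 mL n-octanol. Each phase was γ-counted, P was taken as the octanol/buffer activity ratio, and log P was reported.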

[34] = Drug excretion in mouse B16-F0 cells bearing C57BL/6 mouse urine at 0.74 to 0.92 MBq, iv after 72 hrs; assay type: ADME, organism-based; details: in vivo
In short: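 Urine was collected from two B16-F0 tumour-bearing C57BL6 mice for up to 72 h after iv tail-vein injection of the [¹²⁵I]-labelled compound (0.1 µmol). Samples were counted to give cumulative urinary excretion as %ID.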

Kidney [35] = assay: Biodistribution in kidney of C57BL/6 mouse bearing mouse B16-F0 cells at 0.74 to 0.92 MBq, iv after 1 hr; assay type: ADME, organism-based; details: in vivo; in short: as §2
[36] = Biodistribution in uvea of C57BL/6 mouse bearing mouse B16-F0 cells at 0.74 to 0.92 MBq, iv after 3 hrs; assay type: ADME, organism-based, Uveal tract; details: in vivo; in short: as §1
[37] = Ratio of drug level in tumor to liver of C57BL/6 mouse bearing mouse B16-F0 cells at 0.74 to 0.92 MBq, iv after 1 hr; assay type: ADME, organism-based; details: in vivo; in short: as §3
[38] = Biodistribution in tumor of C57BL/6 mouse bearing mouse B16-F0 cells at 0.74 to 0.92 MBq, iv after 72 hrs; assay type: ADME, organism-based, Neoplasm; details: in vivo; in short: as §1
[39] = Biodistribution in uvea of C57BL/6 mouse bearing mouse B16-F0 cells at 0.74 to 0.92 MBq, iv after 72 hrs; assay type: ADME, organism-based, Uveal tract; details: in vivo; in short: as §1
[40] = Ratio of drug level in tumor to liver of C57BL/6 mouse bearing mouse B16-F0 cells at 0.74 to 0.92 MBq, iv after 3 hrs; assay type: ADME, organism-based; details: in vivo; in short: as §3
[41] = Biodistribution in gall bladder of C57BL/6 mouse bearing mouse B16-F0 cells at 0.74 to 0.92 MBq, iv after 3 hrs; assay type: ADME, organism-based; details: in vivo; in short: as §2
[42] = Biodistribution in Stomach content of C57BL/6 mouse bearing mouse B16-F0 cells at 0.74 to 0.92 MBq, iv after 3 hrs; assay type: ADME, organism-based; details: in vivo; in short: as §2

Drug uptake [1]: 10.44 % ID/g
Drug uptake (Liver [2]): 7.15 % ID/g
Drug uptake [3]: 9.9 % ID/g
Drug uptake (Thyroid gland [4]): 174.73 % ID/g
Drug uptake (Blood [5]): 1.33 % ID/g
Drug uptake [6]: 14.8 % ID/g
Drug uptake (Liver [7]): 3.38 % ID/g
Drug uptake (Thyroid gland [8]): 34.17 % ID/g
Ratio [9]: 2.86
Drug uptake (Blood [10]): 3.31 % ID/g
Drug uptake [11]: 24.46 % ID/g
Drug uptake [12]: 16.1 % ID/g
Drug uptake [13]: 7.1 % ID/g
Drug uptake [14]: 2.32 % ID/g
Drug uptake (Kidney [15]): 4.57 % ID/g
Drug uptake (Spleen [16]): 14.97 % ID/g
Ratio [17]: 4.31
Drug uptake [18]: 105.55 % ID/g
Drug uptake [19]: 8.62 % ID/g
Drug uptake (Lung [20]): 5.16 % ID/g
Drug uptake (Lung [21]): 3.74 % ID/g
Drug uptake [22]: 72.05 % ID/g
Ratio [23]: 2.93
Drug uptake [24]: 3.19 % ID/g
Drug uptake (Pancreas): 6.17 % ID/g
Drug uptake (Spleen [25]): 11.51 % ID/g
Drug uptake [26]: 38.11 % ID/g
Drug uptake [27]: 95.86 % ID/g
Drug uptake (Thyroid gland [28]): 63.44 % ID/g
Drug uptake (Liver [29]): 13.08 % ID/g
Drug uptake (Thyroid gland [30]): 142.88 % ID/g
Drug uptake [31]: 10.09 % ID/g
Drug uptake [32]: 12.87 % ID/g
Drug uptake (Muscle tissue): 0.55 % ID/g
logD [33]: 1.47
Activity [34]: 17.1%
Drug uptake (Kidney [35]): 6.9 % ID/g
Drug uptake [36]: 24.4 % ID/g
Ratio [37]: 1.13
Drug uptake [38]: 4.5 % ID/g
Drug uptake [39]: 7.26 % ID/g
Ratio [40]: 2.26
Drug uptake [41]: 160.6 % ID/g
Drug uptake [42]: 17.98 % ID/g
SMILES: CCN(CC)CCNC(=O)c1nc2cc([125I])ccc2[nH]1.Cl.Cl
